Source: PubChem BioAssay
Only some compounds are listed: those with a hit (about 2.4% of all), similar ones and a draw of the others.
M18AAP inhibitor: PfM18AAP enzyme inhibition; recombinant PfM18AAP, H-Glu-NHMec fluorogenic cleavage; inhibition, % at 7.35 µM; 290,000 tested, 1.2% active; AID 1822;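 active means inhibition above the campaign mean inhibition over all tested compounds plus 3 SD, cut at about 28% in these data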;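 further: 0% = plate median of test compound wells and 100% = 2 mM ZnCl2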
IMP-1 inh-1: blocks Pseudomonas aeruginosa IMP-1 metallo-beta-lactamase; inhibition, % at 5.6 µM; purified IMP-1, nitrocefin hydrolysis, epi-absorbance fluorescence; 290,000 tested, 0.45% active;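 active means inhibition above the mean plus 3 SD of all compounds in the same screening run, cut at about 4.5% in these data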;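 further: 0% = IMP-1 with DMSO and 100% = DMSO wells lacking enzyme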
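System: purified IMP-1; amount: IMP-1 0.2 nM before substrate addition; compound: single dose, 5.6 µM; times: 25 °C, 15 min preincubation, 25 min reaction; signal: Epi-absorbance via hydrolysed-nitrocefin quenching of white-plate fluorescence, 480/530 nm, EDTA stop; benchmarks: DMSO with and without IMP-1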
HGIII-sPLA2 inh: Inhibits HGIII-sPLA2 liposome hydrolysis, primary screen; AID 743126; QFRET BODIPY PC-A2 liposome hydrolysis, fluorescence; inhibition, % at 12.2 µM; Q9NZ20; 370,000 tested, 0.56% active;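 active means inhibition above mean plus 3 SD of compounds lying within the high and low control bounds, cut at about 19% in these data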;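 further: 0% = median of test compound wells and 100% = no enzyme DMSO wells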
VIM-2 inh: inhibitors of Pseudomonas aeruginosa VIM-2 metallo-beta-lactamase. inhibition, % at 5.6 µM. purified VIM-2, nitrocefin hydrolysis, epi-absorbance fluorescence. 290,000 tested, 0.89% active;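 active means inhibition above the mean of all tested compounds plus 3 SD, cutoff set per screening run, cut at about 7.5% in these data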;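 further: red hydrolysis product quenches plate fluorescence so inhibitors raise well fluorescence; 0% = enzyme with DMSO and 100% = DMSO without enzyme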
IMP-1 inh-2: selectivity counter-screen for VIM-2 inhibitors: IMP-1 metallo-beta-lactamase inhibitors; shares compounds with VIM-2 inh; purified IMP-1, nitrocefin hydrolysis, epi-absorbance fluorescence; inhibition, % at 5.6 µM; 1,300 tested, under 10 active; call rule not given here;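 further: 0% = enzyme with vehicle and 100% = vehicle without enzyme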
VIM-2 FRET ctr: VIM-2 FRET inhibition, artifact counter-screen; inhibition, % at 5.6 µM; shares compounds with VIM-2 inh; purified VIM-2, CCF2 FRET substrate hydrolysis; 1,300 tested, 23% active;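 active means inhibition above the mean of all tested compounds plus 3 SD, cut at about 19% in these data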;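 further: 0% = VIM-2 plus DMSO and 100% = no enzyme wells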
TEM-1 inh: blocks E. coli TEM-1 beta-lactamase in VIM-2 selectivity screen; Purified TEM-1, nitrocefin hydrolysis, epi-absorbance fluorescence; shares compounds with VIM-2 inh; 1,300 tested, 3% active; inhibition, % at 5.6 µM;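 active means inhibition above that campaign's mean inhibition plus 3 SD, cut at about 0.46% in these data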;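 further: 0% = TEM-1 with DMSO and 100% = TEM-1 with 100 µM potassium clavulanate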
Target sequence (P62593 whole entry, looked up): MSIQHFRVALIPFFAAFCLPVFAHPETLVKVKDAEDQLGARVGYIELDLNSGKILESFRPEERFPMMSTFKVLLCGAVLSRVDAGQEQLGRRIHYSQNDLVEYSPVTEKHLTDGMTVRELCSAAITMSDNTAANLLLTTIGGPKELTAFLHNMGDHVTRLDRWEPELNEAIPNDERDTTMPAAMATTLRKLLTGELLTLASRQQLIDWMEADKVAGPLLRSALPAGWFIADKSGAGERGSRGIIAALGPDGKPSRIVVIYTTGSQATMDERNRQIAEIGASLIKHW
VIM-2 inh conf: confirmation of P. aeruginosa VIM-2 metallo-beta-lactamase inhibitors | 1,300 tested, 96% active | inhibition, % at 5.6 µM | purified VIM-2, nitrocefin hydrolysis, epi-absorbance | AID 2187 | shares compounds with VIM-2 inh;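 active means inhibition of the VIM-2 beta-lactamase enzyme above about 11% from the earlier first-round screen, limit read from the data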;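 further: 0% = VIM-2 with DMSO and 100% = buffer wells without enzyme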
* hit, by the source's call; . = not tested or not shown.

SMILES	M18AAP inhibitor	IMP-1 inh-1	HGIII-sPLA2 inh	VIM-2 inh	IMP-1 inh-2	VIM-2 FRET ctr	TEM-1 inh	VIM-2 inh conf
CCOC(=O)c1cnc2c(Cl)cccc2c1NCCCN1CCOCC1	0	-3	4	20*	-3	-1	-5	28*
Cc1ccc(C(C)(O)CS(=O)(=O)Cc2ccccc2)cc1 (stereo not given)	-8	-5	0	-4	.	.	.	.
C/C(=N/Nc1ccccc1[N+](=O)[O-])c1ccc([N+](=O)[O-])cc1	-3	-5	11	-2	.	.	.	.
CCCc1cc(-n2ccnc2C)n2c(nc3ccccc32)c1C#N	.	.	2	.	.	.	.	.
CCOC(=O)c1sc(NC(=O)CCN2CCN(C)CC2)c(C(=O)OCC)c1C	8	-2	-18	16*	-3	1	-7	48*
COC(=O)C1CN(Cc2cn(Cc3ccc(OC)cc3)nn2)CCS(=O)(=O)N1Cc1ccc(Cl)cc1 (stereo not given)	.	.	0	.	.	.	.	.
CCc1nnc(NC(=O)CSc2nnc(COc3ccccc3C)o2)s1	27	-3	-13	-1	.	.	.	.
O=c1c2cc3cc(Cl)ccc3nc2ncn1CCc1ccc(O)cc1	.	.	-15	.	.	.	.	.
COc1cccc(NC(=O)Nc2cccnc2)c1	1	-2	5	-2	.	.	.	.
Nc1nc(/C=C/c2cccnc2)nc(-c2ccccc2O)n1	0	-1	0	23*	-3	-4	-7	60*
CCOC(=O)[C@]12CCC=C1N(Cc1ccc(Cl)cc1Cl)C(=O)[C@H](CC(=O)NCc1cccs1)C2	.	.	-3	.	.	.	.	.
Cc1cc2cc(C)c3nnc(SCC(=O)NCc4ccco4)n3c2cc1C	4	-4	-8	13*	-1	8	0	24*
S=c1[nH]nc(Cn2c(-c3ccccn3)nc3ccccc32)n1-c1ccc2c(c1)OCCO2	19	-2	-6	23*	-3	49*	-5	31*
CN1CCN(C(=O)c2cccc(-c3cnc4cnc(-c5ccccc5Oc5ccccc5)cn34)c2)CC1	.	.	-4	.	.	.	.	.
CCN=C1S/C(=C/c2ccc(-c3ccc(Cl)cc3C(=O)O)o2)C(=O)N1CC	-5	2	-9	13*	-3	19*	-7	16*
O=Cc1c(NCc2ccccc2)c2ccccc2[nH]c1=O	-3	0	-2	2	.	.	.	.
O=C(NCc1ccc2[nH]c3c(c2c1)CCCC3)c1ccc(S(=O)(=O)N2CCOCC2)cc1	4	2	-26	14*	0	28*	-3	23*
COC(CNC(=O)CCc1c(C)nc2c(-c3ccccc3)c(C)nn2c1C)OC	-12	0	-2	-1	.	.	.	.
O=C(COc1ccc2c(c1)oc(=O)c1ccccc12)NCCCN1CCOCC1	-5	-2	7	20*	-3	3	-8	33*
COC(=O)[C@H](CC(C)C)N(Cc1cn(Cc2ccc(C)cc2)nn1)S(=O)(=O)c1ccccc1Br	.	.	-10	.	.	.	.	.
CCOC(=O)c1cnc(-n2nc(C)cc2C)nc1NC1CCCCC1	-1	-5	11	14*	-6	-28	-7	28*
COC(=O)CCCn1cc(CN2CC(N3CCCCC3)CS2(=O)=O)nn1 (stereo not given)	.	.	7	.	.	.	.	.
O=C1C(=O)N(c2nccs2)C(c2ccccc2F)/C1=C(\O)c1ccc2c(c1)OCCO2 (stereo not given)	3	1	-5	21*	-3	33*	-5	22*
CCOC(=O)c1c(N)sc(-c2ccccc2)c1C	10	-5	-1	-2	.	.	.	.
CN1CCN(C(=O)CSc2nc(-c3ccco3)cc(C(F)(F)F)n2)CC1	-2	0	-7	43*	-3	2	-6	57*
COc1ccccc1C(=O)Nc1nnc(SCC(=O)NC2CCCC2)s1	-8	-4	.	12*	-3	31*	-6	24*
O=c1cc(CN2CCOCC2)c2cc(Cl)c(O)cc2o1	1	-3	9	-4	.	.	.	.
